In ChEMBL document CHEMBL4400542, “Epidermal Growth Factor Receptor-Targeted Multifunctional Photosensitizers for Bladder Cancer Imaging and Photodynamic Therapy” (J Med Chem, 2019):
Activity calls are given as the source filed them. The rule behind the calls is not given here.

How the values were obtained:
[1] = Drug uptake in human UM-UC-3 cells xenografted in SCID mouse at 50 uCi, iv administered at 24 hrs post imaging and measured at 24 to 72 post injection by PET imaging analysis; format: ADME, organism-based, UMUC3; conditions: in vivo
In short: (§1)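 SCID mice (3/group) with UMUC3 tumors first given 18F-FDG (50 µCi) and imaged at 110 min. At 24 h later, 124I-labelled agent given i.v. (50, 25 or 15 µCi); microPET at 24, 48, 72 h post-injection, same bed position. Injected dose checked by well gamma counter, within ±5%.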

[2] = Drug uptake in human UM-UC-3 cells xenografted in SCID mouse at 15 uCi, iv measured at 24 to 72 post injection by PET imaging analysis; format: ADME, organism-based, UMUC3; conditions: in vivo; in short: as §1
[3] = system: UMUC3; assay: Induction of apoptosis in human UM-UC-3 cells assessed as increase in necrotic cells at 1 uM in presence of light by Annexin V/propidium iodide-stining based flow cytometry; format: functional, cell-based
[4] = system: UMUC3; assay: Induction of apoptosis in human UM-UC-3 cells assessed as increase in apoptotic cells at 1 uM in presence of light by Annexin V/propidium iodide-stining based flow cytometry; format: functional, cell-based
[5] = system: T-24; assay: Induction of apoptosis in human T24 cells assessed as increase in apoptotic cells at 100 nM in presence of light by Annexin V/propidium iodide-stining based flow cytometry; format: functional, cell-based
[6] = molecular target: Epidermal growth factor receptor (Homo sapiens) (UniProt P00533); assay: Inhibition of EGFR autophosphorylation at Ty1068 in human UM-UC-3 cells at 1 uM followed by PDT and measured after 24 hrs by Western blot analysis; format: cell-based
Epidermal growth factor receptor (Homo sapiens), sequence (P00533 whole entry): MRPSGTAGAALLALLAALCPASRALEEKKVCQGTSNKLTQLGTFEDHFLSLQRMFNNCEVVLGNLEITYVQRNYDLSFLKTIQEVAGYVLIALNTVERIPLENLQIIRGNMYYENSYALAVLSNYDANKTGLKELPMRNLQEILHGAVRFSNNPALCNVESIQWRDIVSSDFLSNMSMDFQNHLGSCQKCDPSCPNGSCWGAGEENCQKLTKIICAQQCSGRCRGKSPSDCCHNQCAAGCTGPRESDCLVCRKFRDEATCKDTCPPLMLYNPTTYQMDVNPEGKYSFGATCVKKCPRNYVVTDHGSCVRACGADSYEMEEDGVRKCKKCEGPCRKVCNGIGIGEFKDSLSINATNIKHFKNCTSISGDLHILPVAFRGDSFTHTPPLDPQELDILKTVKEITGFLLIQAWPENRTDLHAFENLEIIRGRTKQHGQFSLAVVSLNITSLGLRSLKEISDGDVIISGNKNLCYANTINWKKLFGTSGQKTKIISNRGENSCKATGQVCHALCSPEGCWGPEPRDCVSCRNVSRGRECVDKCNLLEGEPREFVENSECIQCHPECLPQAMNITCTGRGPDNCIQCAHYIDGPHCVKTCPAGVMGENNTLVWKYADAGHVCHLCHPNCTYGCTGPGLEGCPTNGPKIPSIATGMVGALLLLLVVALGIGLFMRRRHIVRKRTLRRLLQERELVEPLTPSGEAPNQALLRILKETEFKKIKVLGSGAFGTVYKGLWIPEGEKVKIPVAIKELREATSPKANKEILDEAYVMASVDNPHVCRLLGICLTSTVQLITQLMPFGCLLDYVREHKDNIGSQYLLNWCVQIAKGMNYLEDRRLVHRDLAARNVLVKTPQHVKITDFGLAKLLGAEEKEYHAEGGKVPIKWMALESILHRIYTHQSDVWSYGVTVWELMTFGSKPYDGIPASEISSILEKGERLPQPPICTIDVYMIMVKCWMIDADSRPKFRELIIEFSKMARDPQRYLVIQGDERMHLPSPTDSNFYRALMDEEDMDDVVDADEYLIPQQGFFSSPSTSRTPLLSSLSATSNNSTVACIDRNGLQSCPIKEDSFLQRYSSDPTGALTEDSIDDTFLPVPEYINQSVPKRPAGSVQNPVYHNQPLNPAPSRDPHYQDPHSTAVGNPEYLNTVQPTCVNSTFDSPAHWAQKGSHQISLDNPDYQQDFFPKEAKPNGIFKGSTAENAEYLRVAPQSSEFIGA

[7] = molecular target: Epidermal growth factor receptor (Homo sapiens) (UniProt P00533); assay: Inhibition of EGFR autophosphorylation at Ty1068 in human T24 cells at 1 uM followed by PDT and measured after 24 hrs by Western blot analysis; format: cell-based
[8] = molecular target: Epidermal growth factor receptor (Homo sapiens) (UniProt P00533); assay: Inhibition of EGFR autophosphorylation at Ty1068 in human UM-UC-3 cells at 100 nM followed by PDT and measured after 24 hrs by Western blot analysis; format: cell-based
[9] = system: T-24; assay: Induction of apoptosis in human T24 cells assessed as increase in apoptotic cells at 1 uM in presence of light by Annexin V/propidium iodide-stining based flow cytometry; format: functional, cell-based
[10] = system: T-24; assay: Induction of apoptosis in human T24 cells assessed as increase in necrotic cells at 1 uM in presence of light by Annexin V/propidium iodide-stining based flow cytometry; format: functional, cell-based
[11] = system: UMUC3; assay: Induction of apoptosis in human UM-UC-3 cells assessed as increase in apoptotic cells at 100 nM in presence of light by Annexin V/propidium iodide-stining based flow cytometry; format: functional, cell-based
[12] = system: UMUC3; assay: Induction of apoptosis in human UM-UC-3 cells assessed as increase in necrotic cells at 100 nM in presence of light by Annexin V/propidium iodide-stining based flow cytometry; format: functional, cell-based
[13] = system: UMUC3; assay: Anti-tumor activity against human UM-UC-3 cells xenografted in SCID mouse at 0.47 umol/kg, iv in presence of 135 J/cm2 light irradiation at 24 hrs post injection and measured every day till day 60; format: functional, organism-based
In short: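 UMUC-3 cells implanted in right flank of SCID mice; at 4–5 mm tumors, PS given i.v. at 0.47 µmol/kg. Tumors exposed to 665 nm light, 135 J/cm2 at 75 mW/cm2, 24 h post-injection. Tumor regrowth monitored daily; mice euthanized at >400 mm3; tumor-free status scored at day 60.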

[14] = system: UMUC3; assay: Anti-tumor activity against human UM-UC-3 cells xenografted in SCID mouse assessed as tumor necrosis at 0.47 umol/kg, iv in presence of 135 J/cm2 light irradiation at 24 hrs post injection and measured at 72 hrs post light exposure; format: functional, organism-based
[15] = Induction of singlet oxygen generation in deaerated toluene at 670 nm assessed as rate of singlet decay by femtosecond transient absorption spectroscopy; format: functional
[16] = Induction of singlet oxygen generation in deaerated toluene at 670 nm assessed as singlet decay life time by femtosecond transient absorption spectroscopy; format: functional
[17] = Induction of singlet oxygen generation in Ar-saturated toluene solution at 670 nm assessed as decay rate constant of triplet excited state by femtosecond transient absorption spectroscopy; format: functional
[18] = Induction of singlet oxygen generation in oxygen-saturated toluene solution at 670 nm assessed as decay rate constant of triplet excited state by femtosecond transient absorption spectroscopy; format: functional
[19] = Induction of singlet oxygen generation assessed as energy transfer from the triplet chlorins to oxygen by femtosecond transient absorption spectroscopy; format: functional

Row | Drug uptake [1] | Drug uptake [2] | inhibition [6] | inhibition [7] | inhibition [8] | Structure (SMILES) | Activity [3] | Activity [4] | Activity [5] | Activity [9] | Activity [10] | Activity [11] | Activity [12] | Activity [13] | Activity [14] | K [15] [×10⁹ /s] | Time [16] [pS] | K [17] [×10⁴ /s] | K [18] [×10⁵ /s] | K [19] [×10¹⁰ /M/s]
1 | Active | Active |  |  |  | CCC1=C(C)c2cc3[nH]c(cc4nc(c5c6[nH]c(cc1n2)c(C)c6C(=O)C5)[C@@H](CCC(=O)NCc1cccc(C#Cc2cccc(Nc5ncnc6cc(OCCOC)c(OCCOC)cc56)c2)c1)[C@@H]4C)c(C)c3C(C)OCc1cccc([124I])c1 (some centres undefined) |  |  |  |  |  |  |  |  |  |  |  |  |  | 
2 |  |  | Active | Active | Active | CCC1=C(C)c2cc3[nH]c(cc4nc(c5c6[nH]c(cc1n2)c(C)c6C(=O)C5)[C@@H](CCC(=O)NCc1cccc(C#Cc2cccc(Nc5ncnc6cc(OCCOC)c(OCCOC)cc56)c2)c1)[C@@H]4C)c(C)c3C(C)OCc1cccc(I)c1 (some centres undefined) | Active | Active | inactive | Active | Active | Active | Active | Active | Active | 7.5 | 133 | 9.8 | 2.07 | 1.03
